Hits are enriched below; roughly 3.8% of the tested compounds scored in any of these assays.
XiGFP reactiv = X-chromosome reactivation activator. XiGFP mouse fibroblasts, % GFP-positive cells imaging, 3 d; cells co-treated with 5-aza-dC sensitizer; scaled so ellipticine positive control = 100%. activation, % at 7.58 µM. 0.055% of 360,000 active. AID 743238;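 active means mean normalized replicate activation at least 10% and every replicate at or above 10%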;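 further: 0% = median of on-plate neutral control wells and 100% = ellipticine 6 µM median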
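Schedule: 3 d treatment, 15 min room-temperature fixation; system: 68-5-11 XiGFP fibroblast line; buffer or medium: DMEM plus 5-aza-dC sensitizer; control set: ellipticine 6 µM positive control; compound: one concentration, pinned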
FN deposition inh = fibronectin deposition inhibition; AH1F fibroblasts, Alexa488-fibronectin deposition fluorescence, overnight; inhibition, % at 12.6 µM; 0.086% of 350,000 active; AID 743247;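 active means mean inhibition across replicates of 30% or more, regardless of how many single replicates reach that level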;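 further: positive control wells lacked labelled fibronectin entirely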
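Material: AH1F fibroblast monolayer depositing Alexa488-labelled fibronectin into matrix | Input: 10000 AH1F cells/well | Medium: DMEM plus 2% serum, read in PBS | Reagent: Alexa488-fibronectin, 24 nM final in well | Compound dosing: One dose per compound, pinned | Schedule: 1 h adhesion, overnight exposure | Measured by: Fluorescence at 485 nm excitation, 525 nm emission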
ARNT-TACC3 inh = disruptors of human ARNT/TACC3 interaction; AlphaScreen His-ARNT PAS-B/GST-TACC3 binding, luminescence; TACC3 fragment carries E629A point mutation; 0.66% of 390,000 active; AID 623870; Q9Y6A5; inhibition, % at 9.99 µM;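 active means mean inhibition of replicates at least 50% and at least half of replicates each reaching 50%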;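 further: 0% = complete ARNT plus TACC3 wells and 100% = ARNT alone without TACC3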
SIRT5 inh = blocks human SIRT5 desuccinylation of peptide; AID 652115; Q9NXA8; inhibition, % at 15 µM; 1.1% of 330,000 active; Purified SirT5, succinyl-peptide AMC, trypsin-coupled fluorescence; in the data active means inhibition above about 15%
Target sequence (Q9NXA8 whole entry, looked up): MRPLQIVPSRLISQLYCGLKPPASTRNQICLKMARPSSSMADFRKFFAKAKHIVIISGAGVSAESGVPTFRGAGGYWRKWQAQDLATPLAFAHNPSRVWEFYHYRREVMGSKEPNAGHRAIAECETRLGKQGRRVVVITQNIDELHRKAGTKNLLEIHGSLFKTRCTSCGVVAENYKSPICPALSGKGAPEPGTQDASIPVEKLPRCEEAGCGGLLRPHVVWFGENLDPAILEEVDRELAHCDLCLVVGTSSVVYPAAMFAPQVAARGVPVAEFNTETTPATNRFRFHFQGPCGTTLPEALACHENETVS
FGF22 binding = shifts melting point of recombinant human FGF22; recombinant FGF22 thermal shift, SYPRO orange fluorescence; percent of sucrose octasulfate shift, DMSO zero; Q9HCT0; activity (Tm shift, normalised), % at 9.99 µM; 1.5% of 340,000 active;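 active means mean Tm shift, scaled 0 neutral to 100 positive control, at about 1.3% or above, every replicate too, limit read from the data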
Target sequence (Q9HCT0 whole entry, looked up): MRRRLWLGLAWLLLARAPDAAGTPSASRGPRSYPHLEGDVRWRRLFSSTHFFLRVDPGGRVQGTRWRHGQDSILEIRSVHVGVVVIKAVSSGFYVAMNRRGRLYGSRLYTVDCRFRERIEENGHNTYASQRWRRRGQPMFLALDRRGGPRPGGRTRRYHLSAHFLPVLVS
DENV2 CPE = DENV2-induced cell death inhibition | DENV2-infected cells, cytopathic effect rescue, plate reader | CPE inhibition, % at 9.99 µM | 1.7% of 350,000 active; in the data active means CPE inhibition above about 20%, passing the limit was not always enough; tested in BHK-21 cells;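 further: 0% = median of neutral control wells and 100% = median of positive control wells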
* hit, by the source's call.

`C[C@@H]1CN([C@H](C)CO)C(=O)c2cc(NC(=O)NC3CCCCC3)ccc2O[C@@H]1CN(C)Cc1ccncc1` gave XiGFP reactiv -0.2, FN deposition inh -19.1, ARNT-TACC3 inh 2.7, SIRT5 inh -2.3, FGF22 binding -0.1 and DENV2 CPE 30.2*.
Screening CC(C)C#Cc1cnc2c(c1)C(=O)N([C@H](C)CO)C[C@H](C)[C@@H](CN(C)C(=O)CN1CCOCC1)O2 returned XiGFP reactiv 0.1, FN deposition inh 7.6, ARNT-TACC3 inh 13.0, SIRT5 inh 39.5*, FGF22 binding 0.0 and DENV2 CPE -3.8.
`C[C@H]1CN([C@@H](C)CO)C(=O)Cc2cc(NC(=O)c3ccncc3)ccc2O[C@@H]1CN(C)CC1CC1` gave XiGFP reactiv -1.3, FN deposition inh -3.9, ARNT-TACC3 inh 15.2, SIRT5 inh -0.8, FGF22 binding 0.1 and DENV2 CPE 2.3.
COC(=O)c1ccc(/C=N/NC(=O)C(=O)NCc2ccccc2)cc1 was read as XiGFP reactiv 0.0, FN deposition inh -2.2, ARNT-TACC3 inh 9.0, SIRT5 inh 1.3, FGF22 binding 43.0* and DENV2 CPE 5.4.
For C[C@@H]1CCCCO[C@@H](CN(C)C(=O)Nc2ccc(F)cc2)[C@H](C)CN([C@H](C)CO)C(=O)c2cc(NS(=O)(=O)c3cccs3)ccc2O1 the results were XiGFP reactiv 0.1, ARNT-TACC3 inh -2.7, SIRT5 inh 7.3, FGF22 binding -0.3 and DENV2 CPE -12.2.
COc1cccc(/C=N/Nc2nccnc2Cl)c1O was read as XiGFP reactiv 0.4, FN deposition inh 15.6, SIRT5 inh -1.1 and FGF22 binding -0.3.
Screening CC(C)CC#Cc1ccc2c(c1)O[C@@H](CN(C)C(=O)CC1CC1)[C@@H](C)CN([C@H](C)CO)S2(=O)=O returned XiGFP reactiv -1.0, FN deposition inh -1.0, ARNT-TACC3 inh 3.9, SIRT5 inh 24.9*, FGF22 binding -0.5 and DENV2 CPE -1.0.
`CCCNC(=O)N(C)C[C@@H]1Oc2cc(C#CCC(C)C)ccc2S(=O)(=O)N([C@@H](C)CO)C[C@H]1C` gave XiGFP reactiv -1.3, ARNT-TACC3 inh -0.2, SIRT5 inh 2.3, FGF22 binding -0.2 and DENV2 CPE 35.7*.
`O=C(CCN1CCCCC1)N[C@H]1CC[C@@H](CCn2cc(-c3ccc(F)cc3)nn2)O[C@H]1CO` gave XiGFP reactiv 0.0, ARNT-TACC3 inh 5.3, SIRT5 inh 22.6*, FGF22 binding -0.1 and DENV2 CPE 10.7.
For C[C@@H]1CN([C@H](C)CO)C(=O)Cc2cc(NC(=O)CCCCCC(=O)Nc3ccccc3N)ccc2O[C@@H]1CN(C)C(=O)Nc1ccc(C(F)(F)F)cc1 the results were XiGFP reactiv 0.4, ARNT-TACC3 inh 11.7, FGF22 binding -0.1 and DENV2 CPE -1.3.
For CN(C(=O)Nc1ccccc1)C1CCCCC1 the results were XiGFP reactiv 0.1, FN deposition inh -4.5, ARNT-TACC3 inh -2.7, FGF22 binding 0.0 and DENV2 CPE -0.4.
CCN(CC)S(=O)(=O)c1ccc(N2CCOCC2)c(NC(=O)c2ccccc2)c1 was read as XiGFP reactiv 0.2, FN deposition inh -10.9, ARNT-TACC3 inh 1.2, SIRT5 inh 0.1, FGF22 binding -0.1 and DENV2 CPE 26.1*.
Cc1nc(-c2ccc(C(=O)Nc3ccc(F)cc3)cc2)cs1 was read as XiGFP reactiv -0.2, FN deposition inh -0.7, ARNT-TACC3 inh 27.9, SIRT5 inh -1.1, FGF22 binding 43.2* and DENV2 CPE 0.5.
`CCCC(=O)Nc1ccc2c(c1)c1ccccc1n2CC` gave XiGFP reactiv 4.8, FN deposition inh -11.4, ARNT-TACC3 inh -6.6, SIRT5 inh -3.2, FGF22 binding -0.2 and DENV2 CPE -4.7.
Screening COc1ccc(S(=O)(=O)Nc2ccc3c(c2)C(=O)N([C@@H](C)CO)C[C@H](C)[C@H](CN(C)C(=O)CCCN(C)C)OCCCC[C@H](C)O3)cc1 returned XiGFP reactiv inconclusive, ARNT-TACC3 inh -0.1, SIRT5 inh -4.9, FGF22 binding 0.0 and DENV2 CPE -6.2.
`CC(=O)Nc1ccc(NC(=O)CSc2ccc(-c3cccnc3)nn2)cc1` gave XiGFP reactiv 0.2, FN deposition inh -10.6, ARNT-TACC3 inh -5.3, SIRT5 inh 2.9, FGF22 binding -0.1 and DENV2 CPE 2.0.
C[C@@H]1CN([C@@H](C)CO)S(=O)(=O)c2ccc(C#CC(C)(C)O)cc2O[C@@H]1CN(C)C(=O)C1CCCCC1 was read as XiGFP reactiv -0.2, ARNT-TACC3 inh 1.7, SIRT5 inh 0.1, FGF22 binding 0.1 and DENV2 CPE 21.5*.
CC(=O)OCC1OC(Sc2cccc3cccnc23)C(OC(C)=O)C(OC(C)=O)C1OC(C)=O (configuration not stated) was read as FN deposition inh -4.1 and ARNT-TACC3 inh 68.0*.
Screening CCC(=O)N1CCCCN2[C@H](CO)[C@@H](c3ccc(C#Cc4cccnc4)cc3)[C@H]2C1 returned XiGFP reactiv 0.0, ARNT-TACC3 inh -4.5, SIRT5 inh 2.1, FGF22 binding 0.1 and DENV2 CPE -7.3.
Screening CCCN1C[C@H](C)[C@H](OC)CN(C)C(=O)c2ccc(NC(=O)Nc3cccc(F)c3)cc2OC[C@H]1C returned XiGFP reactiv 0.0, FN deposition inh -0.6, SIRT5 inh 6.8, FGF22 binding 0.0 and DENV2 CPE 24.6*.
Screening O=C(CCCC(=O)N/N=C\c1ccccn1)N/N=C\c1ccccn1 returned XiGFP reactiv 0.9, FN deposition inh -12.9, ARNT-TACC3 inh 14.8, SIRT5 inh 12.5, FGF22 binding -0.1 and DENV2 CPE 5.6.
For Cc1nn(C)cc1CN(C)C(=O)c1ccc(OC2CCN(Cc3ccccn3)CC2)cc1 the results were XiGFP reactiv 0.1, FN deposition inh 12.0, ARNT-TACC3 inh 3.0, SIRT5 inh -0.7, FGF22 binding 0.0 and DENV2 CPE -0.4.
For CCCNC(=O)N(C)C[C@@H]1Oc2ncc(C#CC3(O)CCCC3)cc2C(=O)N([C@H](C)CO)C[C@H]1C the results were XiGFP reactiv 0.0, ARNT-TACC3 inh -14.5, SIRT5 inh 7.9, FGF22 binding 0.2 and DENV2 CPE inconclusive.
`COc1ccc(NC(=S)NC(=O)c2ccccc2Cl)cc1` gave XiGFP reactiv 0.0, FN deposition inh -8.8, ARNT-TACC3 inh 7.8, SIRT5 inh -2.0, FGF22 binding 43.2* and DENV2 CPE -1.2.
